# High-throughput results as filed in PubChem BioAssay.
# SR-BI DiI-HDL act – activators of SR-BI mediated HDL lipid uptake | CHO ldlA[mSR-BI] cells, DiI-HDL uptake fluorescence, 3 h; 100 = double the neutral-control signal | activation, % at 12.5 µM | 320,000 tested, 0.096% active | AID 504775;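 active = mean replicate activation of at least 60% and every replicate at or above 60%; inconclusive = mean or all-replicate condition met, but not both; inactive = mean below 60% and not all replicates reaching 60%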;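 also: 0% = median plate neutral-control signal and 100% = twice that signal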
#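 material = CHO ldlA[mSR-BI] cells | medium = Ham's F12 with 0.5% BSA, HEPES 25 mM, pH 7.4 | reagent = fluorescent DiI-HDL, 10 µg/mL final | compound dosing = single-point compound dose | incubation = 3 h, 37 °C | measured by = bottom-read fluorescence, 550/595 nm | measure = HDL uptake via cellular fluorescence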
# CAL PDZ FP-1 – inhibitors of human CAL PDZ peptide binding; Q9HD26; purified CAL PDZ, TMR-peptide fluorescence polarization, 1 h; inhibition, % at 20 µM; 330,000 tested, 0.02% active;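 active = highest replicate inhibition of at least 40%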;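 also: plate controls were DMSO neutral control wells for no effect and unlabeled competitor peptide control wells for full effect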
#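 System: tagged CAL PDZ domain. Schedule: 1 h room-temperature incubation prior to read. Signal: fluorescence polarization (mP). Measure: percent inhibition from loss of millipolarization.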
# SR-BI DiI inh – mouse SR-BI HDL lipid transfer inhibition; Q61009; 320,000 tested, 0.96% active; ldlA[mSR-BI] CHO cells, DiI-HDL uptake fluorescence, 3 h; inhibition, % at 12.5 µM;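 active = mean replicate inhibition of at least 70% and a set share of replicates each scoring 70 or more; inconclusive = meets just one of the two criteria; inactive = fails both criteria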;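 also: 0% = median of neutral control wells and 100% = median of positive control wells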
# Target sequence (Q61009 whole entry, looked up): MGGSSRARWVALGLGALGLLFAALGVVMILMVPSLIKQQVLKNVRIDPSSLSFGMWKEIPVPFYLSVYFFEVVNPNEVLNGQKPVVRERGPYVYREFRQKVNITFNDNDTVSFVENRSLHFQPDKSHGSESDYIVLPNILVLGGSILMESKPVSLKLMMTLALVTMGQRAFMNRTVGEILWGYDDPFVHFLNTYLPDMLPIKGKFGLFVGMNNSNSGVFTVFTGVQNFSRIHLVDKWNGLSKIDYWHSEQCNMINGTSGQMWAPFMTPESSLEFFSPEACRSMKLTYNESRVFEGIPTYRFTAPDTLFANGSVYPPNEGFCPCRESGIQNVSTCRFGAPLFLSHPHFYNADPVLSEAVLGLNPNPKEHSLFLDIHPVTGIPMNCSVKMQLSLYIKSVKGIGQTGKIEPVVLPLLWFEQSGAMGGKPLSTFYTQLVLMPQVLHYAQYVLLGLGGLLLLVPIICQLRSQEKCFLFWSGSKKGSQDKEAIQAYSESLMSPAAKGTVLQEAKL
# CAL PDZ FP-2 – blocks peptide binding to the human CAL PDZ domain. purified CAL PDZ, TMR-peptide fluorescence polarization, 1 h. inhibition, % at 24.9 µM. 300,000 tested, 0.92% active. AID 602252;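 active = mean inhibition of at least 30% with at least half of replicates also reaching 30%; inconclusive = no clear call, values can overlap the other calls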;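 also: 0% = DMSO neutral control and 100% = excess unlabeled competitor peptide PRC23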
# ATG4B inhibitor – inhibitors of human ATG4B cysteine protease; 340,000 tested, 0.51% active; ATG4B cleavage of LC3-PLA2, NBD-HPC fluorescence, 1 h; inhibition, % at 8.33 µM; AID 504462; in the data active = inhibition above about 40%
# The depositor's hits bear a star; i = inactive; ? = inconclusive; / = not tested or not shown. Sampled rows, rich in hits. Any-hit rate of the full collection: about 2.3%.
SMILES,SR-BI DiI-HDL act,CAL PDZ FP-1,SR-BI DiI inh,CAL PDZ FP-2,ATG4B inhibitor
CCN(CC(=O)Nc1c(F)cccc1F)C(=O)C1CC(=O)N(CCc2ccccc2)C1 (stereo not given),2,-2,-2,-4,2
O=C(NC1CCCN(Cc2ccc(Cl)cc2)C1)c1cccc(N2CCCC2=O)c1 (stereo not given),-49,139*,49,-3,-3
CCCCC(=O)Nc1ccc(N2CCN(C(=O)CC)CC2)cc1,11,0,-11,/,11
Cc1ccccc1C(=O)OC(C)CN1CCN(C)CC1 (stereo not given),-8,9,8,116*,-7
O=C(N/C=N/OCc1ccc(Cl)cc1Cl)NOCc1ncc(C(F)(F)F)cc1Cl,-83,0,83*,-4,-6
COc1ccc(C(=O)Nc2cccc([N+](=O)[O-])c2)cc1Br,-83,0,83*,-5,-10
O=C(Nc1cc(Cl)ccc1N1CCOCC1)c1cccnc1Cl,-23,-1,23,64*,-13
Cc1ccc(-c2nn3c(C)nnc3s2)cc1NC(=O)c1ccc(Br)o1,-38,-1,38,-3,-7
CC/C(=N\Nc1ccc([N+](=O)[O-])cc1[N+](=O)[O-])c1ccc(O)cc1,-76,-1,76*,2,-10
CC(NC(=O)COC(=O)c1cc([N+](=O)[O-])ccc1N1CCOCC1)c1ccc(F)cc1 (stereo not given),-32,-1,32,/,0
OCCCCc1nccc2c1[nH]c1ccccc12,538*,-3,i,-3,-1
c1ccc(-c2ccc3c(c2)NCCN3)cc1,1,-1,-1,-3,-1
Cc1nc2cc(-c3ccccc3)nn2c(C)c1CCC(=O)NC(C)c1ccc2c(c1)OCCO2 (stereo not given),-77,-1,77*,/,-12
COc1ccc(N2C(=O)CCC(C(=O)N3CCC(C(N)=O)CC3)C2c2ccc(F)cc2)cc1 (stereo not given),15,-1,-15,-1,-3
COCCCN(C(C)=O)c1nc(-c2ccc(OC)cc2)cs1,-78,-1,78*,/,-11
COc1cc(OC)cc(-c2c(-c3cccs3)c3cc(-c4ccc5[nH]ccc5c4)ccc3n2C)c1,-80,1,80*,-8,-7
COc1ccccc1N1CCN(C(=O)NCc2cccc(C(F)(F)F)c2)CC1,/,-2,/,/,44*
Cc1cc(NC(=O)c2c(F)cccc2F)n(-c2nc3ccccc3[nH]2)n1,-66,-4,66,/,-11
O=C(COC(=O)c1cc(=O)[nH]c2ccccc12)Nc1cccc(S(=O)(=O)N2CCOCC2)c1,-4,-6,4,76*,-20
COC(=O)[C@]1(CC(C)C)N[C@H](c2ccc(-c3ccc(F)cc3)c(OC)c2)[C@@H]2C(=O)N(C)C(=O)[C@@H]21,-89,-1,89*,0,-13
COc1ccc(CNC(=O)c2ccc(N3CCOCC3)c([N+](=O)[O-])c2)cc1,-12,-3,12,-2,6
Cc1ccc(-c2cc(C(=O)Nc3ccc4c(c3)OCCO4)c3ccccc3n2)cc1,-65,0,65,-2,-2
COc1ccc(C2=NN(S(=O)(=O)c3ccccc3)C(c3ccccc3)C2)cc1 (stereo not given),/,-2,/,1,3
O=C(NCCCN1CCOCC1)C(=O)NCC1OCCN1S(=O)(=O)c1ccc(F)cc1 (stereo not given),14,-3,-14,-4,3
CC1CCCCC12NC(=O)N(CC(=O)OCc1ccccc1F)C2=O (stereo not given),-6,-2,6,-4,-1
SMILES,SR-BI DiI-HDL act,CAL PDZ FP-1,SR-BI DiI inh,CAL PDZ FP-2,ATG4B inhibitor
O=c1c2c([N+](=O)[O-])cc([N+](=O)[O-])cc2sn1-c1ccc(Br)cc1,-79,0,79*,0,-3
COc1ccc(N2CCN(c3ccc(NC(=O)c4ccc5c(c4)OCO5)cc3C#N)CC2)cc1,7,-3,-7,-5,8
CCOc1ccc(-n2cc(-c3ccccc3)c3c(N4CCOCC4)ncnc32)cc1,-82,-2,82*,-3,1
O=C(CC1C(=O)NCCN1CC(c1ccccc1)c1ccccc1)NC1CC1 (stereo not given),11,-1,-11,-4,6
CC(C)CCN1CC(=O)N2[C@@H](Cc3c([nH]c4ccccc34)C2(C)C)C1=O,-30,0,30,61*,-6
Cc1nc2ccc(C(=O)N/N=C/c3cc([N+](=O)[O-])ccc3O)cc2[nH]1,-106,-4,106*,-3,11
CCCC1(CC)C(=O)NC(=O)N=C1N (stereo not given),2,0,-2,-2,2
CCc1ccc(NC(=O)CC2C(=O)N(c3cccc(OC)c3)C(=O)N2CCOC)cc1 (stereo not given),310*,-1,-310,1,5
Cc1c(NS(=O)(=O)c2cc(C(=O)NCc3cccnc3)ccc2Cl)c(=O)n(-c2ccccc2)n1C,11,0,-11,82*,-15
Cc1cccc(C)c1OCC(=O)N(Cc1ccc(N(C)C)cc1)C1CCS(=O)(=O)C1 (stereo not given),7,0,-7,76*,-11
CCN(CC(=O)Nc1c(F)cccc1F)C(=O)CSCC(=O)Nc1ccc(OC)cc1,9,-1,-9,-2,-8
COc1ccc(CNC(=O)C(c2ccco2)N(C(=O)CNS(=O)(=O)c2ccccc2)c2ccccc2C)cc1 (stereo not given),2,-1,-2,92*,14
O=C(c1ccccn1)N1CC=C(c2ccccc2)CC1,7,-1,-7,194*,-13
COc1ccccc1-c1ccc(SCc2ccc(F)cc2)nn1,-31,5,31,80*,-22
O=c1c2c(-c3ccc([N+](=O)[O-])cc3)ccnc2[nH]n1-c1ccccc1,-1,/,1,0,-6
O=C(Nc1ccc2nc(-c3ccco3)c(-c3ccco3)nc2c1)N1CCCCCC1,/,/,/,/,47*
N#C/C(=N\Nc1ccccc1F)c1nc(-c2ccccc2)cs1,-71,-1,71*,7,-5
COc1ccc(NC(=O)c2cc(CC(C)C)nc3ccccc23)cc1,-76,-1,76*,1,-4
CCCN1CCC(NC(=O)Nc2cc(Cl)ccc2OC)CC1,6,-1,-6,36*,-11
COc1ccc(NS(=O)(=O)c2cccc(C(=O)NCc3ccco3)c2)cc1,19,-3,-19,-2,-7
Cc1cccc(C(=O)NCc2ccc(S(N)(=O)=O)cc2)c1[N+](=O)[O-],-2,0,2,46*,-5
O=C(Nc1ccccc1Cl)C1C2CCC3C(CCC21)C3(Cl)Cl (stereo not given),-4,-1,4,/,0
COCCNc1nc(-c2ccccc2)nc2ccccc12,-31,-2,31,-3,1
C=CCC[C@@H](Cc1ccc(F)cc1)C(=O)OC[C@@H](Cc1c[nH]c2ccccc12)NC(=O)[C@@H](CC=C)CC(=O)N[C@@H](CO)Cc1ccccc1,74*,0,-74,-1,-13
